The values below come from ChEMBL document CHEMBL1142212, “Length effects in antimicrobial peptides of the (RW)n series” (Antimicrob Agents Chemother, 2007).

Assay [1] has as its system Escherichia coli. Nature of the assay: Growth inhibition of Escherichia coli D31.
For assay [2], the system named is Staphylococcus aureus. Kind of assay: Growth inhibition of Staphylococcus aureus ATCC BAA44.
The test system of assay [3] is Escherichia coli. Kind of assay: Antimicrobial activity against Escherichia coli D31 after 18 hrs. The following applies: D31, 18 h.
The subject of assay [4] is Staphylococcus aureus. Kind of assay: Antimicrobial activity against Staphylococcus aureus ATCC BAA44 after 18 hrs.
For the next assay, the system named is Erythrocyte. Nature of the assay: Hemolytic activity in sheep red blood cells. In kind it is functional, Ovis aries. The gist of the method: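 Fresh sheep erythrocyte suspension was incubated with peptide in PBS pH 7.2 at 37°C for 30 min, then centrifuged at 3,000 rpm for 10 min. Supernatant was diluted 40-fold in water and read at OD540. Buffer gave 0% and 1% Triton-X gave 100% hemolysis. HD50 is the concentration giving 50% hemolysis, taken from dose-response curves.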

≈ marks a conversion by molar mass, not a printed value. Peptide text beside a SMILES is read from it.

In the case of `N=C(N)NCCC[C@H](NC(=O)[C@H](Cc1c[nH]c2ccccc12)NC(=O)[C@@H](N)CCCNC(=N)N)C(=O)N[C@@H](Cc1c[nH]c2ccccc12)C(N)=O` (H-RWRW-NH2), the IC50 (commonly the concentration needed to halve the response being measured) in the assay with Escherichia coli [1] is 730 µM; with Staphylococcus aureus [2] it was 210 µM. Moreover, the values for the MBC50 against Escherichia coli [3] and in the assay on Staphylococcus aureus [4] were 990 µM (≈ 695 µg/mL) and 620 µM (≈ 435 µg/mL), respectively. The compound also displayed an HD50 in the assay on Erythrocyte of 3700 µM.

Turning to `N=C(N)NCCC[C@H](N)C(=O)N[C@@H](Cc1c[nH]c2ccccc12)C(N)=O` (H-Arg-Trp-NH2), the IC50 was 4300 µM in the assay with Escherichia coli [1] and 2100 µM with Staphylococcus aureus [2]. Also, the MBC50 with Escherichia coli [3] worked out at 4700 µM (≈ 1690 µg/mL); against Staphylococcus aureus [4], 2300 µM (≈ 827 µg/mL). In the assay on Erythrocyte, this compound came in with an HD50 of 8900 µM.

For the compound `N=C(N)NCCC[C@H](NC(=O)[C@H](Cc1c[nH]c2ccccc12)NC(=O)[C@H](CCCNC(=N)N)NC(=O)[C@H](Cc1c[nH]c2ccccc12)NC(=O)[C@@H](N)CCCNC(=N)N)C(=O)N[C@@H](Cc1c[nH]c2ccccc12)C(N)=O` (H-RWRWRW-NH2), the IC50 in the assay on Escherichia coli [1] is 16 µM; with Staphylococcus aureus [2], 8 µM. Further, the MBC50 came out at 29 µM (≈ 30.3 µg/mL) in the assay with Escherichia coli [3] and 15 µM (≈ 15.7 µg/mL) in the assay with Staphylococcus aureus [4]. Further, the HD50 in the assay with Erythrocyte was 210 µM.

Turning to `N=C(N)NCCC[C@H](NC(=O)[C@H](Cc1c[nH]c2ccccc12)NC(=O)[C@H](CCCNC(=N)N)NC(=O)[C@H](Cc1c[nH]c2ccccc12)NC(=O)[C@H](CCCNC(=N)N)NC(=O)[C@H](Cc1c[nH]c2ccccc12)NC(=O)[C@@H](N)CCCNC(=N)N)C(=O)N[C@@H](Cc1c[nH]c2ccccc12)C(N)=O` (H-RWRWRWRW-NH2), the IC50 in the assay with Escherichia coli [1] was 9.6 µM; in the assay with Staphylococcus aureus [2], 5.1 µM. Besides, the MBC50 against Escherichia coli [3] turned out to be 14 µM (≈ 19.4 µg/mL); against Staphylococcus aureus [4], 12 µM (≈ 16.6 µg/mL). For the same compound, in the assay on Erythrocyte, the HD50 was determined as 100 µM.

For `N=C(N)NCCC[C@H](NC(=O)[C@H](Cc1c[nH]c2ccccc12)NC(=O)[C@H](CCCNC(=N)N)NC(=O)[C@H](Cc1c[nH]c2ccccc12)NC(=O)[C@H](CCCNC(=N)N)NC(=O)[C@H](Cc1c[nH]c2ccccc12)NC(=O)[C@H](CCCNC(=N)N)NC(=O)[C@H](Cc1c[nH]c2ccccc12)NC(=O)[C@@H](N)CCCNC(=N)N)C(=O)N[C@@H](Cc1c[nH]c2ccccc12)C(N)=O`, the IC50 in the assay with Escherichia coli [1] was found to be 6.2 µM; in the assay with Staphylococcus aureus [2] it was 3.6 µM. The MBC50 came out at 7.2 µM (≈ 12.4 µg/mL) with Escherichia coli [3] and 6.9 µM (≈ 11.9 µg/mL) against Staphylococcus aureus [4]. The HD50 in the assay on Erythrocyte was determined as 76 µM.
